Only some compounds are listed: those with a hit (about 2% of all), similar ones and a draw of the others.
PvdQ inh = P. aeruginosa PvdQ acylase inhibition. purified PvdQ acylase, fluorescence plate reader. inhibition, % at 10 µM. 340,000 compounds, 0.063% hits. AID 488965; in the data active = inhibition above about 30%, passing the limit was not always enough;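 also: 0% = vehicle neutral wells and 100% = reference inhibitor wells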
PLC-gamma1 inh = inhibitors of human phospholipase C gamma1; P19174; purified PLC-gamma1, fluorogenic substrate, fluorescence; inhibition, % at 12.2 µM; 370,000 compounds, 0.84% hits; AID 720700; in the data active = inhibition above about 9.5%
IMP-1 inh-1 = inhibitors of Pseudomonas aeruginosa IMP-1 metallo-beta-lactamase | purified IMP-1, nitrocefin hydrolysis, epi-absorbance fluorescence | inhibition, % at 5.6 µM | 290,000 compounds, 0.45% hits | AID 1556;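 active = inhibition above the mean plus 3 SD of all compounds in the same screening run, cut at about 4.5% in these data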;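 also: 0% = IMP-1 with DMSO and 100% = DMSO wells lacking enzyme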
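System: purified IMP-1; amount: IMP-1 0.2 nM before substrate addition; compound: single dose, 5.6 µM; times: 25 °C, 15 min preincubation, 25 min reaction; signal: Epi-absorbance via hydrolysed-nitrocefin quenching of white-plate fluorescence, 480/530 nm, EDTA stop; benchmarks: DMSO with and without IMP-1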
PLCb3 inh = PLC-beta3 (human) inhibition, primary screen; Q01970; inhibition, % at 12.2 µM; Purified PLC-beta3, fluorogenic substrate, fluorescence; 370,000 compounds, 0.18% hits; in the data active = inhibition above about 11%;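 also: 0% = median of compound wells on plate and 100% = full blocker control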
Target sequence (Q01970 whole entry, looked up): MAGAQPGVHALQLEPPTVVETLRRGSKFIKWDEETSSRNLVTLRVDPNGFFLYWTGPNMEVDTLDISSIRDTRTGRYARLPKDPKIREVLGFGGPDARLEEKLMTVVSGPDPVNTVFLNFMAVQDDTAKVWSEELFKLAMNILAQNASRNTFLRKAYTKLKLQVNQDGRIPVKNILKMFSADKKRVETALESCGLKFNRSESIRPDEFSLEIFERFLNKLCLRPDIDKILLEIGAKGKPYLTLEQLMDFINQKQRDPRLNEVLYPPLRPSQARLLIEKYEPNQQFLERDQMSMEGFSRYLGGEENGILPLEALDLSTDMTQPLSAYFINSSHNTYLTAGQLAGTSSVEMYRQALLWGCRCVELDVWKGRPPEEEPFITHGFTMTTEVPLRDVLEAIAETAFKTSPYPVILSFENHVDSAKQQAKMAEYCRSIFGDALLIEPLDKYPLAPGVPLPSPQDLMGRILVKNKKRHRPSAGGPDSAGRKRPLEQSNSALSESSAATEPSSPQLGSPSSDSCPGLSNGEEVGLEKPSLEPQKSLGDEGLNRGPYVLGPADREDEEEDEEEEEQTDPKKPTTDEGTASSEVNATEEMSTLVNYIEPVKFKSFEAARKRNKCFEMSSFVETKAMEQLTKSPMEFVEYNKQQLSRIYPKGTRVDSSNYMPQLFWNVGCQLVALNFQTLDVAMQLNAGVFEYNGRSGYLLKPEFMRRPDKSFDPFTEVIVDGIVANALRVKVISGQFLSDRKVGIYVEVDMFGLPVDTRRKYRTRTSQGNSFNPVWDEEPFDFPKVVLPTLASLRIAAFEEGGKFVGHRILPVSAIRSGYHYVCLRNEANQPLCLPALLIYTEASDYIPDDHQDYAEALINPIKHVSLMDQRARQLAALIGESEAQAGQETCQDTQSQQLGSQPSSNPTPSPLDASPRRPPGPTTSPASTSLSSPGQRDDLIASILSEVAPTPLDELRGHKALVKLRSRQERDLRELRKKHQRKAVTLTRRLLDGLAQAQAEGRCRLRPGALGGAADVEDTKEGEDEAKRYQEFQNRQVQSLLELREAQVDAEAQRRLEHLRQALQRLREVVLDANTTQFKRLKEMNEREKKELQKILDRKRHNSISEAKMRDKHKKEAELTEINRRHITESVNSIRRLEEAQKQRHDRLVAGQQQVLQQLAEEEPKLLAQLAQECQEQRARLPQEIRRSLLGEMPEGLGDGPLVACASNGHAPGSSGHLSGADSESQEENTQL
VIM-2 inhibitor = inhibitors of Pseudomonas aeruginosa VIM-2 metallo-beta-lactamase | inhibition, % at 5.6 µM | purified VIM-2, nitrocefin hydrolysis, epi-absorbance fluorescence | 290,000 compounds, 0.89% hits;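 active = inhibition above the mean of all tested compounds plus 3 SD, cutoff set per screening run, cut at about 7.5% in these data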;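 also: red hydrolysis product quenches plate fluorescence so inhibitors raise well fluorescence; 0% = enzyme with DMSO and 100% = DMSO without enzyme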
IMP-1 inh-2 = blocks IMP-1 metallo-beta-lactamase in VIM-2 selectivity screen. shares compounds with VIM-2 inhibitor. purified IMP-1, nitrocefin hydrolysis, epi-absorbance fluorescence. inhibition, % at 5.6 µM. 1,300 tested, under 10 active; call rule not given here;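 also: 0% = enzyme with vehicle and 100% = vehicle without enzyme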
VIM-2 FRET ctr = VIM-2 FRET inhibition, artifact counter-screen | shares compounds with VIM-2 inhibitor | purified VIM-2, CCF2 FRET substrate hydrolysis | inhibition, % at 5.6 µM | 1,300 compounds, 23% hits;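 active = inhibition above the mean of all tested compounds plus 3 SD, cut at about 19% in these data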;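 also: 0% = VIM-2 plus DMSO and 100% = no enzyme wells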
TEM-1 inh = blocks E. coli TEM-1 beta-lactamase in VIM-2 selectivity screen; shares compounds with VIM-2 inhibitor; Purified TEM-1, nitrocefin hydrolysis, epi-absorbance fluorescence; inhibition, % at 5.6 µM; 1,300 compounds, 3% hits; AID 1866;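 active = inhibition above that campaign's mean inhibition plus 3 SD, cut at about 0.46% in these data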;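 also: 0% = TEM-1 with DMSO and 100% = TEM-1 with 100 µM potassium clavulanate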
VIM-2 confirm 2 = confirmation of P. aeruginosa VIM-2 metallo-beta-lactamase inhibitors; shares compounds with VIM-2 inhibitor; purified VIM-2, nitrocefin hydrolysis, epi-absorbance; inhibition, % at 5.6 µM; 1,300 compounds, 96% hits;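 active = inhibition of the VIM-2 beta-lactamase enzyme above about 11% from the earlier first-round screen, limit read from the data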;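 also: 0% = VIM-2 with DMSO and 100% = buffer wells without enzyme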
Active calls of the source: *; i = inactive; nt = not tested or not shown.

SMILES	PvdQ inh	PLC-gamma1 inh	IMP-1 inh-1	PLCb3 inh	VIM-2 inhibitor	IMP-1 inh-2	VIM-2 FRET ctr	TEM-1 inh	VIM-2 confirm 2
COC(=O)[C@]12C[C@H](CC(=O)NCCCCc3ccccc3)C(=O)N(CCC3=CCCCC3)C1=C[C@H](C1CCCC1)O[C@@H]2C	nt	0	nt	3	nt	nt	nt	nt	nt
COc1ccc2c(c1)CNC2CS(=O)(=O)NCCc1ccccc1 (centres undefined)	nt	-26	nt	-34	nt	nt	nt	nt	nt
Cc1cc(NS(=O)(=O)c2ccc3c(c2)CCC(=O)N3)ccc1Cl	nt	-1	nt	-3	nt	nt	nt	nt	nt
C[C@H](O)[C@@H]1CN2CCc3c([nH]c4c(-c5ccccc5)cccc34)[C@@H]2C[C@@H]1N(C)C(=S)Nc1ccc(C#N)cc1	nt	-199	nt	-287	nt	nt	nt	nt	nt
Cc1c(C#N)c(=O)oc2ccc3ccccc3c12	-19	-267	-2	-327	31*	-4	5	-9	11*
C[N+]1(CC(=O)NNc2c3ccccc3nc3ccccc23)CCOCC1	nt	-32	-4	-46	21*	-5	3	-10	33*
O=C(Nc1ccccc1N1CCN(C(=O)c2ccccc2)CC1)c1cccc(Cl)c1	1	1	-3	-7	-2	nt	nt	nt	nt
CCn1c(N2CCN(C(=O)c3ccco3)CC2)nc2ccccc21	-20	-1	-1	-6	-1	nt	nt	nt	nt
Cc1cc2[nH]c3c4ccccc4nc(C)c3c2cc1C	-16	i	nt	i	nt	nt	nt	nt	nt
CCc1ccc(CNC(=O)CCCn2c(=O)c3cccn3c3cccnc32)cc1	7	5	-4	-7	-1	nt	nt	nt	nt
COc1cccc(-c2coc3c(C)c4oc(=O)c(CCC(=O)O)c(C)c4cc23)c1	8	-110	-3	-134	15*	-3	6	-10	22*
CCCN(CCC)CCCNC(=O)c1cc2c(=O)n(CC)c3ccccc3c2s1	-13	-62	1	-88	14*	-2	-2	-5	21*
Cn1c(=O)[nH]c(=O)c2c1nc(NCCCn1ccnc1)n2CCOc1ccccc1	-3	2	0	0	21*	-3	-5	-5	33*
COc1ccc2c(c1)c1ncn(CCN3CCNCC3)c(=O)c1n2C	-5	-188	-1	-276	14*	-1	0	-8	31*
COC(=O)[C@H](CC(C)C)N(Cc1cn(Cc2ccc(C)cc2)nn1)S(=O)(=O)c1ccc(F)cc1Br	nt	4	nt	4	nt	nt	nt	nt	nt
CCOc1ccccc1C(=O)Nc1ccc(S(=O)(=O)N2CCN(C)CC2)cc1	-8	7	-3	-1	18*	-1	5	-6	31*
CC(C)C(=O)Nc1nnc(SCC(=O)NCC2CCCO2)s1 (centres undefined)	1	2	-1	-5	1	nt	nt	nt	nt
Cn1c2ccccc2c(=O)c2cc(C#Cc3ccc(N)cc3)ccc21	-11	-222	-3	-366	2	nt	nt	nt	nt
C=CCN(CC#CC(=C)C)CC1CC1	nt	-3	nt	0	nt	nt	nt	nt	nt
c1ccc2c(c1)oc1c(NCCN3CCOCC3)ncnc12	-4	1	-4	1	2	nt	nt	nt	nt
COc1ccc(C(c2c(C)n(C)n(-c3ccccc3)c2=O)c2c(C)n(C)n(-c3ccccc3)c2=O)cc1OC	-18	1	-3	-9	0	nt	nt	nt	nt
CCOC(=O)N=S(N)(=O)c1ccc(Cl)cc1 (centres undefined)	4	2	0	4	15*	1	32*	-5	26*
CN(C)CCCNc1c2c(nc3cc(-c4cccc(F)c4)nn13)CCC2	-11	-24	1	-25	13*	0	-5	-5	27*
CC(=O)c1ccc(N2CCN(C(=O)CCCn3c(=O)[nH]c4ccccc4c3=O)CC2)cc1	-12	-3	0	-13	0	nt	nt	nt	nt
COc1ccc(C#Cc2ccc3c(c2)c(=O)c2ccccc2n3C)cc1	0	-90	4	-113	15*	-2	3	-4	14*
SMILES	PvdQ inh	PLC-gamma1 inh	IMP-1 inh-1	PLCb3 inh	VIM-2 inhibitor	IMP-1 inh-2	VIM-2 FRET ctr	TEM-1 inh	VIM-2 confirm 2
COc1ccc(OC)c(/C=N/NC(=O)CC2C(=O)NN=C2C)c1 (centres undefined)	10	-460	-1	i	29*	-3	63*	-5	46*
NC(=O)[C@H]1CC2(CC(c3cccc(NC(=O)CC(c4ccccc4)c4ccccc4)c3)=NO2)CN1C(=O)c1ccccc1C(=O)c1ccccc1 (some centres undefined)	-8	0	nt	3	nt	nt	nt	nt	nt
Cn1c(C(=O)NCCCN2CCCC2=O)cc2c(=O)n(C)c3ccccc3c21	-12	-6	-3	-5	13*	-3	-3	-6	29*
Cc1nn2c3ccccc3nc2c2ccccc12	-16	-161	-1	-189	13*	-3	-10	-3	27*
COc1cc(OC)c(Nc2cc(C)nc3nc(C)nn23)cc1Cl	-16	-1	-4	2	35*	-4	1	-8	44*
CCOC(=O)N1CCC(NC(=O)c2cc3c(-c4ccccc4F)nn(C)c3s2)CC1	-8	-4	-2	-4	-1	nt	nt	nt	nt
Cc1c(OC(C)C(=O)NCc2ccccn2)ccc2c3c(c(=O)oc12)CCC3 (centres undefined)	-8	-89	-1	-143	19*	-2	2	-5	28*
CC1(C(=O)Nc2ccc3c(c2)OCO3)CCN1C(=O)C1CCCCC1 (centres undefined)	nt	4	nt	1	nt	nt	nt	nt	nt
O=C(NCCCN1CCCC1)c1cc2c(Cl)nc3ccccc3c2s1	5	-2	0	-2	22*	-2	9	-7	35*
Cc1nc(-c2ccccn2)nc(N2CCOCC2)c1Cl	-7	0	-12	-3	18*	-3	-23	-5	30*
O=C(NCC1COCCO1)C1CCN(S(=O)(=O)c2ccc(Br)s2)CC1 (centres undefined)	nt	-2	nt	0	nt	nt	nt	nt	nt
Cc1ccc(-c2csc(=Nc3cccnc3)n2CCCn2ccnc2)cc1C	1	8	-4	-6	18*	-2	-25	-8	30*
Cc1c(C)c2cc(Cl)c(OCC(=O)NC3CC(C)(C)NC(C)(C)C3)cc2oc1=O	-6	-13	-1	-28	16*	-3	3	-5	22*
CCCCN(CC)CCNC(=O)c1cc2c(=O)n(C)c3ccccc3c2s1	-9	-259	1	-305	21*	-2	11	-6	27*

Assay outcomes: PubChem BioAssay, several laboratories
